# Screens: PubChem, Broad Institute
# T cruzi intra: inhibitors of intracellular Trypanosoma cruzi, primary screen, cell-based, plate reader, single point, set 2 | intracellular Trypanosoma cruzi in host cells | activity score (inhibition), % at 5.01 µM | actives 4.9% (n = 22,000); in the data active = activity score above about 55%; inconclusive = no clear call, values can overlap the other calls;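 also: parasites and compound incubated about four days before reading; 0% = median of neutral control wells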
# INS-1E rescue: protection of INS-1E cells from cytokine death, primary screen, ATP luminescence, single point; INS-1E cytokine-induced death, 48 h; normalised: neutral wells 0, positive control 100; protection from cytokine-induced ATP loss, % at 10 µM; actives 0.1% (n = 20,000); AID 488910, 2010;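 active = mean replicate protection from cytokine-induced ATP loss at least 50% and at least 75% of replicates each reaching 50%; inconclusive = meets only one of the two criteria, mean or replicate share; inactive = fails both the mean and replicate share criteria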
#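 assay system = INS-1E rat insulinoma cells | amount = 8000 cells per well | medium = phenol-red-free RPMI with 5% fetal bovine serum | doses = one compound concentration, pin transfer | timing = 48 h cytokine plus compound treatment, 10 min reagent incubation | also added = IL-1β, TNF-α and IFN-γ cytokine mix | signal = CellTiter-Glo luminescence measuring cellular ATP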
# A1 apoptosis 2: A1 inhibitors via caspase activation, primary screen, cell-based, luminescence, HTS, two replicates; MEF A1-2A-BIM cells, caspase-Glo luminescence, 3 h; percent of clofoctol response, DMSO zero; caspase activation, % (no concentration beside the values); 24,000 tested, under 10 active; AID 2465, 2010; in the data active = caspase activation above about 5.9%; inconclusive = no clear call, values can overlap the other calls; inactive = below about 2.2%
#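 System: mouse embryonic fibroblasts co-expressing A1 and BIM (A1-2A-BIM), primed for A1 dependence; amount: 2500 cells/well; doses: 50 nL pinned compound; schedule: cells settled overnight, compound exposure 3 h at 37 °C, 5% CO2; detection: Caspase-Glo 3/7 luminescence, 1 h at room temperature; read-out: Caspase-3/7 activation, seen as rise in luminescence signal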
# * hit, by the source's call; ? = inconclusive; . = no result given. This excerpt belongs to a sample that is enriched for hits.
SMILES,T cruzi intra,INS-1E rescue,A1 apoptosis 2
C[C@H]1CN([C@@H](C)CO)C(=O)c2cccc(NC(=O)c3nc4ccccc4s3)c2O[C@H]1CN(C)Cc1ccccc1,12,-17,.
COc1ccc(S(=O)(=O)Nc2ccc3c(c2)CC(=O)N([C@H](C)CO)C[C@H](C)[C@H](CN(C)S(=O)(=O)c2ccc(C)cc2)O3)cc1,21,-2,-1
O=C(NO)c1ccc(C(=O)N/N=C/c2ccc(I)cc2)cc1,-4,-2,-4
C[C@@H]1CN([C@H](C)CO)C(=O)c2cccc(NC(=O)c3nc4ccccc4s3)c2O[C@@H]1CN(C)C(=O)Nc1ccc(F)cc1,13,-5,.
C[C@@H]1CCCCO[C@H](CN(C)C(=O)Nc2cccc3ccccc23)[C@@H](C)CN([C@H](C)CO)C(=O)c2cc(NS(=O)(=O)c3ccc(Cl)cc3)ccc2O1,66*,-2,0
C[C@@H]1CN([C@H](C)CO)C(=O)Cc2cc(NC(=O)Nc3ccc4c(c3)OCO4)ccc2O[C@@H]1CN(C)Cc1ccc2c(c1)OCO2,22,-14,0
CC(C)NC(=O)Nc1ccc2c(c1)C(=O)N([C@@H](C)CO)C[C@H](C)[C@H](CN(C)Cc1ccccc1)O2,-8,.,-1
C[C@H]1CN([C@@H](C)CO)C(=O)Cc2cc(NC(=O)Cc3ccccc3)ccc2O[C@@H]1CN(C)Cc1ccc(Oc2ccccc2)cc1,63*,-30,.
COCCOC(=O)N1C(=O)[C@@]2(c3cc(C#CC4=CCCCC4)ccc31)[C@H](c1ccccc1OCCO)N1[C@H](c3ccccc3)[C@H](c3ccccc3)OC(=O)[C@H]1[C@@H]2C(N)=O,.,.,-1
C[C@H]1CN([C@@H](C)CO)C(=O)Cc2cc(NC(=O)Cc3ccccc3)ccc2O[C@H]1CN(C)Cc1ccc(-c2ccccc2)cc1,47,-15,1
COc1ccc(S(=O)(=O)Nc2ccc3c(c2)CC(=O)N([C@@H](C)CO)C[C@H](C)[C@H](CN(C)Cc2ccc(C(F)(F)F)cc2)O3)cc1,47,-32,1
COc1ccc(S(=O)(=O)N(C)C[C@H]2Oc3c(NC(=O)Nc4ccc(C(F)(F)F)cc4)cccc3C(=O)N([C@@H](C)CO)C[C@H]2C)cc1,67*,-102,0
C=CCOC(=O)[C@H]1[C@@H]2C(=O)O[C@@H](c3ccccc3)[C@@H](c3ccccc3)N2[C@@H](c2ccc(OCCOC(=O)[C@@H]3C[C@@H]4C(=O)N5CCC[C@H]5C(=O)N4[C@@H]3c3ccc(O)cc3)cc2)[C@]12C(=O)Nc1ccccc12,.,.,1
COC(=O)C(CC#Cc1ccc2c(c1)[C@]1(C(=O)N2)[C@H](c2ccc(O)cc2)N2[C@H](c3ccccc3)[C@H](c3ccccc3)OC(=O)[C@H]2[C@@H]1C(N)=O)C(=O)OC,.,.,-1
COc1ccc(NC(=O)Nc2ccc3c(c2)CC(=O)N([C@H](C)CO)C[C@@H](C)[C@H](CN(C)Cc2ccc(C(F)(F)F)cc2)O3)cc1,?,-43,0
C[C@@H]1CN([C@@H](C)CO)C(=O)c2cccc(NC(=O)C3CCCCC3)c2O[C@@H]1CN(C)S(=O)(=O)c1ccccc1,57*,-2,.
C[C@H](CO)N1C[C@H](C)[C@H](CN(C)Cc2ccc(C(F)(F)F)cc2)Oc2c(NC(=O)CCCCCC(=O)Nc3ccccc3N)cccc2C1=O,73*,9,1
C[C@H](CO)N1C[C@H](C)[C@H](CN(C)CC2CCCCC2)Oc2c(NC(=O)c3nc4ccccc4s3)cccc2C1=O,66*,-31,-1
O=C(N/N=C/c1ccc(-c2ccccc2)c(F)c1)c1ccccn1,-18,-37,-11
C[C@@H]1CN([C@H](C)CO)C(=O)Cc2cc(NC(=O)C3CCCCC3)ccc2O[C@@H]1CN(C)Cc1ccc(C(=O)Nc2ccccc2N)cc1,54,-13,.
O=C(CCCCCCC(=O)Nc1ccccc1O)N/N=C/c1cccnc1,3,-7,1
C[C@H]1CN([C@@H](C)CO)C(=O)Cc2cc(NS(=O)(=O)c3ccc(Cl)cc3)ccc2O[C@H]1CN(C)CC1CCCCC1,73*,-18,3
C[C@H](CO)N1C[C@H](C)[C@@H](CN(C)Cc2ccccc2)Oc2ccc(NS(=O)(=O)c3ccc(Cl)cc3)cc2CC1=O,.,.,-1
C[C@H](CO)N1C[C@H](C)[C@H](CN(C)S(=O)(=O)c2ccc(F)cc2)Oc2ncc(-c3cccc(C(F)(F)F)c3)cc2C1=O,89*,.,-1
C[C@H]1CN([C@@H](C)CO)C(=O)Cc2cc(NS(=O)(=O)c3ccc(Cl)cc3)ccc2O[C@@H]1CN(C)Cc1ccc(C(F)(F)F)cc1,72*,5,.
C[C@@H]1CN([C@@H](C)CO)C(=O)c2cccc(NC(=O)c3nc4ccccc4s3)c2O[C@@H]1CN(C)S(=O)(=O)c1ccc(F)cc1,35,-11,-1
O=C(CCCCCC(=O)N/N=C/c1cc(Cl)cc(Cl)c1O)NO,.,.,1
